This is a sample that favours compounds with a hit; in the whole collection about 2.7% have one here.
VIM-2 inh – inhibitors of Pseudomonas aeruginosa VIM-2 metallo-beta-lactamase | purified VIM-2, nitrocefin hydrolysis, epi-absorbance fluorescence | inhibition, % at 5.6 µM | 290,000 compounds, 0.89% hits;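 active means inhibition above the mean of all tested compounds plus 3 SD, cutoff set per screening run, cut at about 7.5% in these data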;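 further: red hydrolysis product quenches plate fluorescence so inhibitors raise well fluorescence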
Fh CTSL1 inh – blocks F. hepatica cathepsin L1 in PFM18AAP counter-screen | recombinant F. hepatica cathepsin L1, Z-Leu-Arg-MCA fluorescence | inhibition, % at 5.96 µM | 300,000 compounds, 0.49% hits | AID 1906;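 active means inhibition above the mean of all tested compounds plus 3 SD, set per screening campaign, cut at about 17% in these data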
IMP-1 inh-1 – inhibitors of Pseudomonas aeruginosa IMP-1 metallo-beta-lactamase | AID 1556 | inhibition, % at 5.6 µM | 290,000 compounds, 0.45% hits | purified IMP-1, nitrocefin hydrolysis, epi-absorbance fluorescence;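 active means inhibition above the mean plus 3 SD of all compounds in the same screening run, cut at about 4.5% in these data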
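Test system: recombinant IMP-1 enzyme, purified / Medium: HEPES buffer pH 7.1 with ZnSO4 and Brij 35 / Doses: single dose, 5.6 µM / Times: 25 °C, 15 min preincubation, 25 min reaction / Detection: Epi-absorbance via hydrolysed-nitrocefin quenching of white-plate fluorescence, 480/530 nm, EDTA stop / Evaluation: percent inhibition from optical density relative to buffer-blank wells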
PfM18AAP inh – blocks P. falciparum M18 aspartyl aminopeptidase; 290,000 compounds, 1.2% hits; recombinant PfM18AAP, H-Glu-NHMec fluorogenic cleavage; inhibition, % at 7.35 µM;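 active means inhibition above the campaign mean inhibition over all tested compounds plus 3 SD, cut at about 28% in these data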
IMP-1 inh-2 – IMP-1 inhibition, counter-screen for VIM-2 inhibitors. purified IMP-1, nitrocefin hydrolysis, epi-absorbance fluorescence. inhibition, % at 5.6 µM. shares compounds with VIM-2 inh. 1,300 tested, under 10 active; call rule not given here
VIM-2 FRET ctr – inhibits VIM-2 in FRET assay to exclude epi-absorbance artifacts; shares compounds with VIM-2 inh; purified VIM-2, CCF2 FRET substrate hydrolysis; inhibition, % at 5.6 µM; 1,300 compounds, 23% hits;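 active means inhibition above the mean of all tested compounds plus 3 SD, cut at about 19% in these data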
TEM-1 inh – selectivity counter-screen for VIM-2 inhibitors: E. coli TEM-1 inhibitors. shares compounds with VIM-2 inh. 1,300 compounds, 3% hits. inhibition, % at 5.6 µM. Purified TEM-1, nitrocefin hydrolysis, epi-absorbance fluorescence;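 active means inhibition above that campaign's mean inhibition plus 3 SD, cut at about 0.46% in these data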
Target sequence (P62593 whole entry, looked up): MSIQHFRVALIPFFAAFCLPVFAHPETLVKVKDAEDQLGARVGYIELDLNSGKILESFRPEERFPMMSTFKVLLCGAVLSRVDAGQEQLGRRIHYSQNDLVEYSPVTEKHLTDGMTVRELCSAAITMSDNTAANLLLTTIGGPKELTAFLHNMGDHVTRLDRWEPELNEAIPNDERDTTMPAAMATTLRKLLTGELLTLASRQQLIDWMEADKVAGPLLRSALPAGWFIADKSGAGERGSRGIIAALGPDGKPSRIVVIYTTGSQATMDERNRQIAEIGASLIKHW
VIM-2 inh conf – confirmation of P. aeruginosa VIM-2 metallo-beta-lactamase inhibitors. shares compounds with VIM-2 inh. purified VIM-2, nitrocefin hydrolysis, epi-absorbance. inhibition, % at 5.6 µM. 1,300 compounds, 96% hits. AID 2187;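 active means inhibition of the VIM-2 beta-lactamase enzyme above about 11% from the earlier first-round screen, limit read from the data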
Numbers stand for hits; . = inactive; / = not tested or not shown.

SMILES | VIM-2 inh | Fh CTSL1 inh | IMP-1 inh-1 | PfM18AAP inh | IMP-1 inh-2 | VIM-2 FRET ctr | TEM-1 inh | VIM-2 inh conf
CN(C)CCCNc1ccc(-c2nn(C)c(=O)c3ccccc23)cc1[N+](=O)[O-] | 61.3 | . | . | . | . | . | . | 71.3
CCN1CCN(CC(O)COc2ccc3c(C)cc(=O)oc3c2)CC1 (configuration not stated) | 15 | . | . | . | . | . | . | 23
CSc1cccc(NC(=O)C2CCN(C(=O)c3ccccc3C)CC2)c1 | . | . | . | . | / | / | / | /
CNC(=S)/N=C/NOCc1ccc(Cl)cc1Cl | . | . | . | . | / | / | / | /
N#Cc1ccc(OCC(=O)NCC2(N3CCCCC3)CCCCC2)cc1 | . | . | . | . | / | / | / | /
Cn1c(C(=O)NCCCN2CCN(c3ccccc3F)CC2)cc2c(=O)n(C)c3ccccc3c21 | 15 | . | . | . | . | . | . | 25
CC1CCCN(CCCNC(=O)c2cc3c(Cl)nc4ccccc4c3s2)C1 (configuration not stated) | 19.4 | . | . | . | . | . | . | 31.0
Cc1ccc(C(=O)Nc2ccc3c(c2)nc(CCNC(=O)c2ccco2)n3C)cc1 | . | . | . | . | / | / | / | /
CCCc1cc(N2CCN(C(=O)c3ccco3)CC2)n2c(nc3ccccc32)c1C#N | 14 | . | . | . | . | . | . | 28
CC(=O)Nc1ccc(C23CC4CC(CC(C4)C2)C3)cc1 | . | . | . | . | / | / | / | /
Cc1ccc(-c2c(C(=O)O)c(C(=O)O)c3n2CSC3)cc1 | 33.9 | . | . | . | . | 52.1 | . | 36.8
CCc1cccc(C)c1NC(=S)N(Cc1cccnc1)Cc1ccco1 | . | . | . | . | / | / | / | /
O=[N+]([O-])c1c(Nc2ccc(O)cc2)cc(Cl)c2nonc12 | 22 | . | . | . | . | . | . | 32
CCCN(CC(=O)Nc1ccccc1C)C(=O)C1CCN(S(=O)(=O)c2cccc(C(F)(F)F)c2)CC1 | / | . | / | / | / | / | / | /
CC(/C=N/n1c(-c2ccco2)n[nH]c1=S)=C\c1ccccc1 | 13 | . | . | . | . | 40 | . | 23
CC1CN(Cc2c(O)ccc3c2oc(=O)c2ccccc23)CC(C)O1 (configuration not stated) | 14 | . | . | . | . | . | . | 29
O=C1/C(=C\c2c(NCCOCCO)nc3ccccn3c2=O)SC(=S)N1Cc1ccco1 | . | . | . | . | / | / | / | /
Cc1ccc(S(=O)(=O)NCC(=O)N(CC(=O)NCC2CCCO2)Cc2ccco2)cc1 (configuration not stated) | . | . | . | . | / | / | / | /
Oc1ccc(Nc2nc(N3CCCC3)c3ccccc3n2)cc1 | 31 | . | . | . | . | . | . | 49
CCNC(=O)Nc1ccc(-n2nc(C)c(C(=O)OCC)c2C)nc1 | . | . | . | . | / | / | / | /
Cc1cc(OCC(=O)NC2CCN(Cc3ccccc3)CC2)c2c(C)c(C)c(=O)oc2c1 | 34.0 | . | . | . | . | . | . | 48.3
CCOC(=O)N1CCC(NC(=O)CS(=O)Cc2nc(-c3ccccc3C)oc2C)CC1 (configuration not stated) | . | . | . | . | / | / | / | /
c1ccc2[nH]c(CN3CCN(c4ncnc5c4oc4ccccc45)CC3)nc2c1 | 15 | . | . | . | . | . | . | 27
Cc1ccc(S(=O)(=O)NNC(=O)c2ccc(O)cc2)cc1 | . | . | . | . | / | / | / | /
CCN(CC)c1nc(Oc2ccc(C(=O)NN)cc2)nc(Oc2ccc(C(=O)NN)cc2)n1 | 70 | / | . | . | . | . | . | 82
SMILES | VIM-2 inh | Fh CTSL1 inh | IMP-1 inh-1 | PfM18AAP inh | IMP-1 inh-2 | VIM-2 FRET ctr | TEM-1 inh | VIM-2 inh conf
Cn1c(C(=O)NCCCN2CCOCC2)cc2c(=O)n(C)c3ccccc3c21 | 18 | . | . | . | . | . | . | 28
O=C(NCCSCc1ccccc1)c1ccc(F)cc1 | . | . | . | . | / | / | / | /
Cc1c(C)c2c(OCC(=O)N3CCC[C@H]3C(=O)O)cc3c(c2oc1=O)CCC(C)(C)O3 | 69.9 | . | . | . | . | 85.3 | . | 72.4
CC(O)CNc1ccc(-c2nn(C)c(=O)c3ccccc23)cc1[N+](=O)[O-] (configuration not stated) | 19.4 | . | . | . | . | . | . | 39.1
COc1ccc(C(=O)C[n+]2cccc3cc(OC)ccc32)cc1 | . | . | . | . | / | / | / | /
CC(=NCCCn1ccnc1)c1c(C)[nH]n(-c2ccc([N+](=O)[O-])cc2)c1=O | 12.5 | . | . | . | . | . | . | 34.1
CCN=C1S/C(=C/c2ccc(-c3ccc(Cl)cc3C(=O)O)o2)C(=O)N1CC | 13 | . | . | . | . | 19 | . | 16
Cc1cccc(C)c1NC(=O)C(C)Sc1nnc(C)n1CC1CCCO1 (configuration not stated) | . | / | . | . | / | / | / | /
CCc1c(C)nc(SCC(=O)Nc2nc(-c3ccc(OC)cc3)cs2)[nH]c1=O | . | . | . | . | / | / | / | /
O=C(NCCN1CCOCC1)c1cccn2c(=O)c3c4c(sc3nc12)CCCC4 | 17 | . | . | . | . | . | . | 47
Cn1c(C(=O)NCC2CCCO2)cc2c(=O)n(C)c3ccccc3c21 (configuration not stated) | 15 | . | . | . | . | . | . | 20
CCN1CCCC1Cn1cnc2c([nH]c3ccc(Cl)cc32)c1=O (configuration not stated) | . | . | . | . | / | / | / | /
CN(/N=C/c1cccc(Br)c1)C1=NS(=O)(=O)c2ccccc21 | 16.4 | / | . | . | . | . | . | 22.5
COc1ccccc1NC(=O)N1CCC(c2nc3ccccc3o2)CC1 | . | . | . | . | / | / | / | /
O=C(O)C(c1ccccc1)N1C(=O)/C(=C\c2ccc(-c3ccc(Br)cc3)o2)SC1=S (configuration not stated) | . | / | . | . | / | / | / | /
Cc1ccc2c(c1)c(N=NC(N)=O)c(O)n2C | 12.6 | . | . | . | . | . | . | 18.6
CCOC(=O)c1c(C)n(C)c2ccc(OCC(O)CN3CCN(C)CC3)cc12 (configuration not stated) | 69 | . | . | . | . | . | . | 75
Cn1c(C(=O)NCc2ccccn2)cc2c(=O)n(C)c3ccccc3c21 | 16 | . | . | . | . | . | . | 25
C#CCOCCOCCOCCNc1nc(N2CCN(C(=O)C([C@@H](C)CC)n3cc(C(N)CO)nn3)CC2)nc(N2CCN(C(=O)C([C@@H](C)CC)n3cc(C(N)COC(=O)C(F)(F)F)nn3)CC2)n1 (some centres not stated) | / | . | / | / | / | / | / | /
Cc1cc(C)n2nc(/C(C#N)=C/c3ccccn3)c(C#N)c2n1 | 45 | . | . | . | . | . | . | 7.7
Cc1cc(-c2cc(-c3ccc(Cl)cc3)nc(N)c2C#N)co1 | . | . | . | . | / | / | / | /
CCc1n[nH]c(=S)n1/N=C/c1ccc(NC(C)=O)cc1 | 23 | . | . | . | . | 61 | . | 46
Nc1c2c(nc3ccccc13)N(c1ccccc1)CC2 | / | . | / | / | / | / | / | /
CCc1n[nH]c(=S)n1/N=C/C(C)=C\c1ccccc1 | 57 | . | . | . | . | 83 | . | 70
O=C(Nc1ccc(S(=O)(=O)N2CCCCC2)cc1)C1CC(=O)N(c2ccc(Cl)cc2)C1 (configuration not stated) | . | . | . | . | / | / | / | /

Bioassay records (PubChem)
